Here are results for 5 compounds from ChEMBL document CHEMBL3228029, “Blood glucose lowering sulfonamides with asymmetric carbon atoms. 3. Related N-substituted carbamoylbenzoic acids” (J Med Chem, 1979).

Active and inactive are the calls of the source. The rule behind the calls is not given here.

Data set [1] concerns Rattus norvegicus. In words: Hypoglycemic activity in rat at 0.16 to 2.5 mg/kg, iv measured after 3 hrs by GOD-Perid method. The class given is functional, organism-based. Summed up:
(§1)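 Female rats in the fed state were injected iv with the Na salt dissolved in 0.9% saline at four graded doses. Blood samples were taken at 1 and 3 h, and glucose was determined enzymatically by the GOD-Perid method. Effects were expressed relative to the control group (percent control value).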

Data set [2] concerns Rattus norvegicus. In words: Hypoglycemic activity in iv dosed rat measured after 1 hr by GOD-Perid method. Format: functional. Summed up:
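Fed female rats received the compound iv as its Na salt in 0.9% saline at four doses. Blood was sampled 1 h post-injection and glucose measured enzymatically (GOD-Perid). Changes were expressed as percent of the control group, and linear dose-response curves were fitted. ED50 is the dose for 50% reduction of the mean control value, with 95% confidence limits.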

The subject of data set [3] is Rattus norvegicus. In words: Hypoglycemic activity in rat at 0.0064 to 0.1 mg/kg, iv measured after 3 hrs by GOD-Perid method. Format: functional, organism-based. A digest of the protocol:
as §1

For data set [4], the system named is Rattus norvegicus. In words: Hypoglycemic activity in rat at 20 to 375 mg/kg, iv measured after 3 hrs by GOD-Perid method. Format: functional, organism-based. A digest of the protocol: as §1
The subject of data set [5] is Rattus norvegicus. Briefly: Hypoglycemic activity in rat at 40 to 937.5 mg/kg, iv measured after 3 hrs by GOD-Perid method. Format: functional, organism-based. Summed up: as §1
Data set [6] relates to Rattus norvegicus. Briefly: Toxicity in rat assessed as suvival at 937.5 mg/kg, iv. Format: organism-based. The arrangement: dose 937.5 mg/kg, route intravenous. The conditions noted are these: in vivo. Summed up: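 Survival was recorded in fed female rats after iv injection of the Na salt in 0.9% saline as the top dose of a four-dose series. Blood glucose was sampled at 1 and 3 h.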

Data set [7] concerns Rattus norvegicus. In words: Hypoglycemic activity in rat at 9.6 to 150 mg/kg, iv measured after 3 hrs by GOD-Perid method. The class given is functional, organism-based. A digest of the protocol: as §1

`COc1ccc(F)cc1[C@@H](C)NC(=O)Cc1ccc(S(=O)(=O)Nc2ncc(CC(C)C)cn2)cc1`: in the data set on Rattus norvegicus [1], the result was inactive. Further, the ED50 in the data set on Rattus norvegicus [2] was determined as 0.81 mg/kg.

With `COc1ccc(F)cc1[C@H](C)NC(=O)Cc1ccc(S(=O)(=O)Nc2ncc(CC(C)C)cn2)cc1` [GLIFLUMIDE], the result in the data set on Rattus norvegicus [3] was inactive. The compound also came in with an ED50 in the data set on Rattus norvegicus [2] of 0.02 mg/kg.

With `COc1ccc(F)cc1[C@H](C)NC(=O)Cc1ccc(C(=O)O)cc1`, the outcome in the data set on Rattus norvegicus [4] was inactive. Moreover, the 50% effect level in the data set on Rattus norvegicus [2] (ED50) was put at a dose of 63.9 mg/kg.

Take `COc1ccc(F)cc1[C@@H](C)NC(=O)Cc1ccc(C(=O)O)cc1`: the result in the data set on Rattus norvegicus [5] was inactive. For the same compound, the Activity result with Rattus norvegicus [6] was “Toxic”. This compound also registered an ED50 in the data set with Rattus norvegicus [2] of 1180 mg/kg.

Turning to `COCCOc1cnc(NS(=O)(=O)c2ccccc2)nc1` [GLYMIDINE], in the data set with Rattus norvegicus [7], the outcome was inactive. In addition, the ED50 in the data set on Rattus norvegicus [2] stood at 69.7 mg/kg.
